Positions count from the first letter of the chain named. Calls of active or inactive are those of the source. No cut-off for these calls is given here.
Experiments:
[1] = target: T1, C-C chemokine receptor type 3 (Homo sapiens) (UniProt P51677); assay: Agonist activity at human recombinant CCR3 expressed in eosinophils; type: functional
T1 sequence (whole entry): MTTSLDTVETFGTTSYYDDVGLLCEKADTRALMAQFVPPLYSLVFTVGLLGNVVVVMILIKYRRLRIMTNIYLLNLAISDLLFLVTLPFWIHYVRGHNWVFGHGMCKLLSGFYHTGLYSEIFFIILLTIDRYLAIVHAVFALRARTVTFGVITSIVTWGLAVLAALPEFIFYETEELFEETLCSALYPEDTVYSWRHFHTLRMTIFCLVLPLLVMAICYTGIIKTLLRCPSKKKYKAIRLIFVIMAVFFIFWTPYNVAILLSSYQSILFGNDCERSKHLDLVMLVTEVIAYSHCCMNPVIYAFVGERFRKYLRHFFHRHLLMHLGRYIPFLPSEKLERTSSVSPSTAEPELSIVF
In short: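 Gated autofluorescence forward scatter (shape change) assay. Granulocytes from healthy-donor blood were isolated on plasma/Percoll gradients and pre-incubated at 5×10^6 cells/ml for 30 min at room temperature in GAFS buffer (PBS, 0.9 mM CaCl2, 0.5 mM MgCl2, 10 mM HEPES, 10 mM glucose, 0.1% BSA). Cells were exposed to varying compound concentrations for 4 min at 37°C, chilled, fixed and read by flow cytometry.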

[2] = target: T1, C-C chemokine receptor type 3 (Homo sapiens); assay: Agonist activity at human recombinant CCR3 expressed in mouse L1.2 cells assessed as induction of chemotaxis; type: functional, cell-based
In short: (§1)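 L1.2 cells transfected with CCR3 (stable line kept in 1 mg/ml G-418, or transient electroporation at 1 μg DNA/1 × 10^6 cells, then overnight 10 mM sodium butyrate). Duplicate agonist concentrations in RPMI/0.1% BSA were placed in the lower wells and 2 × 10^5 cells on the upper filter (5 μm pores). After 5 h at 37°C, 5% CO2, migrated cells were counted by hemocytometer and expressed as % migrating.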

[3] = target: T1, C-C chemokine receptor type 3 (Homo sapiens); assay: Reduction of human recombinant CCR3 expression in mouse L1.2 cells relative to control; type: cell-based; parameters: scale not given: the % may be the effect or the level left
In short: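 In duplicate, 1 × 10^6 CCR3-L1.2 cells in ice-cold medium were warmed to 37°C for 20 min, then given stimulus (100 nM CCL11 or 10 μM compound) for 20 min; ice-held tubes and a buffer tube served as controls. Surface CCR3 was measured by anti-CCR3 flow cytometry as mean fluorescence minus isotype, expressed as % of buffer-treated cells.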

[4] = test system: T2, C-C chemokine receptor type 3 (Homo sapiens), P51677 [Y41A]; assay: Agonist activity at human recombinant CCR3 Y41A mutant expressed in mouse L1.2 cells assessed as induction of chemotaxis; type: functional, cell-based; in short: as §1
T2 sequence (whole entry): T1 sequence (whole entry) with Y41A

[5] = test system: T3, C-C chemokine receptor type 3 (Homo sapiens), P51677 [Y113A]; assay: Agonist activity at human recombinant CCR3 Y113A mutant expressed in mouse L1.2 cells assessed as induction of chemotaxis; type: functional, cell-based; in short: as §1
T3 sequence (whole entry): T1 sequence (whole entry) with Y113A

[6] = test system: T4, C-C chemokine receptor type 3 (Homo sapiens), P51677 [E287Q]; assay: Agonist activity at human recombinant CCR3 E287Q mutant expressed in mouse L1.2 cells assessed as induction of chemotaxis; type: functional, cell-based; in short: as §1
T4 sequence (whole entry): T1 sequence (whole entry) with E287Q

[7] = target: T1, C-C chemokine receptor type 3 (Homo sapiens); assay: Agonist activity at human recombinant CCR3 expressed in mouse L1.2 cells assessed as receptor internalization at 10 uM after 20 mins by flow cytometry

Activity [1]: Dose-dependent effect
Activity [2]: Dose-dependent effect
Activity [3]: 59.4%
Activity [4]: inactive
Activity [5]: inactive
Activity [6]: inactive
Activity [7]: Active
SMILES: O=C(Cc1cccc2occc12)Nc1cc[n+](CCCc2ccccc2)c(Br)c1
